ChEMBL document CHEMBL1132356, “Structural modification of Fas C-terminal tripeptide and its effects on the inhibitory activity of Fas/FAP-1 binding” (J Med Chem, 1999)
One block for each molecule: values may come before it. Starred links: 1 amine or outer side, 2 acyl side, 3 side chain; linkers in the order of their positions; H or OH if unused. Non-standard residues stand in square brackets, D forms with d. Residues, ends and D or L forms follow the SMILES beside them. *: point of attachment. Sta = CC(C)C[C@H](N)[C@@H](O)CC(=O)O; tBuAla = CC(C)(C)C[C@H](N)C(=O)O; NMeL = CN[C@@H](CC(C)C)C(=O)O; Chg = N[C@H](C(=O)O)C1CCCCC1; Phg = N[C@H](C(=O)O)c1ccccc1; Tle = CC(C)(C)[C@H](N)C(=O)O; NMeS = CN[C@@H](CO)C(=O)O; hSer = N[C@@H](CCO)C(=O)O; Nva = CCC[C@H](N)C(=O)O; Abu = CC[C@H](N)C(=O)O; Aib = CC(C)(N)C(=O)O; CO = O=C([*:1])[*:2]; Bz = O=C(c1ccccc1)*; NHPh = c1ccc(N*)cc1; Bn = c1ccc(C*)cc1

Key:
[1] = Compound (30 mM) was tested in vitro for inhibitory potency against Fas-associated phosphatase-1 binding from HFAP-10cDNA subcloned into the bluescript vector pSK-II(Stratagene); settings: in the assay text read “30 µM” for “30 mM”
How it was run: (§1)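 ³⁵S-labeled protein incubated 16 h at 4 °C with peptide and GST-Fas immobilized on beads, in pH 8.0 Tris/NaCl buffer with DTT, EDTA, 1.1% NP-40 and protease inhibitors. After four washes, bead-bound radioactivity was counted by scintillation. Specific binding is Fas binding minus FasΔ15 binding. % inhibition = 100 − (specific binding with peptide / without peptide × 100).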

[2] = Compound (50 mM) was tested in vitro for inhibitory potency against Fas-associated phosphatase-1 binding from HFAP-10cDNA subcloned into the bluescript vector pSK-II(Stratagene); how it was run: as §1
[3] = Compound (100 mM) was tested in vitro for inhibitory potency against Fas-associated phosphatase-1 binding from HFAP-10cDNA subcloned into the bluescript vector pSK-II(Stratagene); how it was run: as §1
[4] = target: Tyrosine-protein phosphatase non-receptor type 13 (Homo sapiens) (UniProt Q12923); experiment: In vitro inhibition of Fas-associated phosphatase-1 binding from HFAP-10cDNA subcloned into bluescript vector; parameters: concentration or dose not given beside the values; settings: concentration not given here
Chain of Tyrosine-protein phosphatase non-receptor type 13 (Homo sapiens) (Q12923 whole entry, the tested form may be a part): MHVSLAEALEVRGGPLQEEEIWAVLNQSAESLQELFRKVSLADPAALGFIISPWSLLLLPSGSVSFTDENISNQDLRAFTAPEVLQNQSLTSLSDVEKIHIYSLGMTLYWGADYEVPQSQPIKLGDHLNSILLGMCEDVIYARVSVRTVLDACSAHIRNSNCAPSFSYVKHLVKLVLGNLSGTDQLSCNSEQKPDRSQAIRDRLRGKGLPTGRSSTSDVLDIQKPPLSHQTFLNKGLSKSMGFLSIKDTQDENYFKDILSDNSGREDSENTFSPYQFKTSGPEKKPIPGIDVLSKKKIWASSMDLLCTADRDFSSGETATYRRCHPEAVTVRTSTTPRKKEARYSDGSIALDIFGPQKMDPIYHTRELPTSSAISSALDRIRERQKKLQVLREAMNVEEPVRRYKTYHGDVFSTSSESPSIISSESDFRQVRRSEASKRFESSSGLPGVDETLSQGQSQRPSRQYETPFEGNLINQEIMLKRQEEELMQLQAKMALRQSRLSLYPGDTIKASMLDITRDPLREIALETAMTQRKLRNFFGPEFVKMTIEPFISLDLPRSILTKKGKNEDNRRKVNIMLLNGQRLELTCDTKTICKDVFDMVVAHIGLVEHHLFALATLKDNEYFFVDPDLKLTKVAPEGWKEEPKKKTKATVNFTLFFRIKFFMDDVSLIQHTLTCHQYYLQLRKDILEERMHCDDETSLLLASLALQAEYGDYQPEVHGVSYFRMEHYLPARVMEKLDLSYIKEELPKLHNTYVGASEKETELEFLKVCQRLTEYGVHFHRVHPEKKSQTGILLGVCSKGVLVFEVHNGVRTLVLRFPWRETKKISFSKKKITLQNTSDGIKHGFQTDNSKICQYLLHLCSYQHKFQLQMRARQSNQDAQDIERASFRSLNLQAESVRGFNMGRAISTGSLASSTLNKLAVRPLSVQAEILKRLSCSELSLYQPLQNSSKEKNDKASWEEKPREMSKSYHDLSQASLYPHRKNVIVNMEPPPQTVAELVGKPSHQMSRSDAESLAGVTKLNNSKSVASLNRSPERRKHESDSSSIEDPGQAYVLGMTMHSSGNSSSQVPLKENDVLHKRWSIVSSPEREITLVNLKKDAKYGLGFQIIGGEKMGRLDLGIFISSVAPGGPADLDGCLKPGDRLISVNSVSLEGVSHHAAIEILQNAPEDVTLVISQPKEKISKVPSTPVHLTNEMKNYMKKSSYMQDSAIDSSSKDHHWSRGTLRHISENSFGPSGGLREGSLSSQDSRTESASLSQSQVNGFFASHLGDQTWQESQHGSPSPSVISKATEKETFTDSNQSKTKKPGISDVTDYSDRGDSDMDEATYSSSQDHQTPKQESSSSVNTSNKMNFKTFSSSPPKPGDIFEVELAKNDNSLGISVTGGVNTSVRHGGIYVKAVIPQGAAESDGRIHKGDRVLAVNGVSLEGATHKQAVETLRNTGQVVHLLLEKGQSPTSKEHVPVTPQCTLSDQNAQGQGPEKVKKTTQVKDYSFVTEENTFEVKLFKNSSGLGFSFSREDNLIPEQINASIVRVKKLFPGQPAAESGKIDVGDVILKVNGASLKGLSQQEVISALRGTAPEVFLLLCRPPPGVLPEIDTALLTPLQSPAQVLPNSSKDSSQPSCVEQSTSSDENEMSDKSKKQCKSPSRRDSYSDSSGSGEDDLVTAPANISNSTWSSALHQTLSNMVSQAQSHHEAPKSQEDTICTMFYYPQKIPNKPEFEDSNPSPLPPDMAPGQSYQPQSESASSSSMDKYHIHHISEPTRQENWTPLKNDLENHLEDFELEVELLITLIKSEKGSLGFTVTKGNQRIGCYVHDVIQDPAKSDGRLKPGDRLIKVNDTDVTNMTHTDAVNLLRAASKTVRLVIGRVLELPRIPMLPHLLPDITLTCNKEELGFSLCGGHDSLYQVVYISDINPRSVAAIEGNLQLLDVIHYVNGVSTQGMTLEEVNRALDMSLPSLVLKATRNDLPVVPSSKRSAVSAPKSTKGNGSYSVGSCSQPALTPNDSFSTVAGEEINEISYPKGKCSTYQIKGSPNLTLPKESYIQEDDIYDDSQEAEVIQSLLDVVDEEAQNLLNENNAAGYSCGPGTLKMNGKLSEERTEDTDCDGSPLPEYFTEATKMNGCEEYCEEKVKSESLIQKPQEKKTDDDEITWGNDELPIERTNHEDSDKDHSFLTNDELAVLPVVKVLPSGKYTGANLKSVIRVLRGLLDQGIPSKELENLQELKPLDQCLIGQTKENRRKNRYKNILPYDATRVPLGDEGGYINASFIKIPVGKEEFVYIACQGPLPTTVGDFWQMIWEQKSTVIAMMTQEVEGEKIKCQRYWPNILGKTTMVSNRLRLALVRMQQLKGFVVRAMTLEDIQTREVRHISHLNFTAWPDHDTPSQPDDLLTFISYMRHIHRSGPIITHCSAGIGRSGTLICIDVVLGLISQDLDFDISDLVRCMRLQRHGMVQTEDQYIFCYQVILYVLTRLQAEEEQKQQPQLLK
How it was run: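 35S-labeled FAP-1 incubated 16 h at 4 °C with peptide and GST-Fas fusion protein on glutathione beads in 150 mM NaCl, 50 mM Tris pH 8.0, 5 mM DTT, 2 mM EDTA, 1.1% NP-40, protease inhibitors. After four washes, bead-bound radioactivity counted by scintillation. Specific binding is Fas minus Fas∆15 binding. % inhibition = 100 − (specific binding with peptide / without peptide × 100).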

[5] = Compound (10 mM) was tested in vitro for inhibitory potency against Fas-associated phosphatase-1 binding from HFAP-10cDNA subcloned into the bluescript vector pSK-II(Stratagene); settings: in the assay text read “10 uM” for “10 mM”; how it was run: as §1

SMILES: CCC[C@H](NC(=O)[C@H](CO)NC(C)=O)C(=O)N[C@H](C(=O)O)C(C)C (Ac-Ser-[Nva]-Val-OH)
inhibition [1]: 6%

SMILES: CC[C@H](NC(=O)[C@H](CC(C)C)NC(=O)[C@H](CO)NC(C)=O)C(=O)O (Ac-Ser-Leu-[Abu]-OH)
inhibition [2]: 18.7%

SMILES: CC(=O)N[C@@H](CC(C)C)[C@@H](O)CC(=O)N[C@@H](CC(C)C)C(=O)N[C@H](C(=O)O)C(C)C (Ac-[Sta]-Leu-Val-OH)
inhibition [2]: 9.9%

SMILES: CC(=O)N[C@@H](CO)C(=O)N[C@@H](CC(C)C)C(=O)N[C@H](C(=O)O)C(C)C
inhibition [2]: 44.3% | inhibition [4]: 101% | inhibition [1]: 31.1% | inhibition [3]: 87.6%

SMILES: CC(C)C[C@H](NC(=O)[C@H](CO)NC(=O)c1ccccc1)C(=O)N[C@H](C(=O)O)C(C)C (Bz-Ser-Leu-Val-OH)
inhibition [5]: 28%

SMILES: CC(=O)N[C@@H](CO)C(=O)NC(C)(C)C(=O)N[C@H](C(=O)O)C(C)C (Ac-Ser-[Aib]-Val-OH)
inhibition [4]: -4%

SMILES: CC(=O)N[C@@H](CO)C(=O)NCCC(=O)N[C@H](C(=O)O)C(C)C
inhibition [1]: 13.6%

SMILES: CC(=O)N[C@@H](CO)C(=O)N[C@H](C(=O)N[C@H](C(=O)O)C(C)C)C(C)(C)C (Ac-Ser-[Tle]-Val-OH)
inhibition [1]: 54.6%

SMILES: CC(=O)N1C[C@@H](O)C[C@H]1C(=O)N[C@@H](CC(C)C)C(=O)N[C@H](C(=O)O)C(C)C
inhibition [2]: 9.6%

SMILES: CC(C)C[C@H](NC(=O)[C@H](CO)NC(=O)Nc1ccc(C(=O)[C@@H](N)CCC(=O)O)cc1)C(=O)N[C@H](C(=O)O)C(C)C
inhibition [5]: 66.6%

SMILES: CCC[C@H](NC(=O)[C@H](CC(C)C)NC(=O)[C@H](CO)NC(C)=O)C(=O)O (Ac-Ser-Leu-[Nva]-OH)
inhibition [2]: 16.6%

SMILES: CC(C)C[C@H](NC(=O)[C@H](CO)NC(=O)NC1CCCCC1)C(=O)N[C@H](C(=O)O)C(C)C
inhibition [5]: 29.1%

SMILES: COC(=O)[C@@H](NC(=O)[C@H](CC(C)C)NC(=O)[C@H](CO)NC(C)=O)C(C)C (Ac-Ser-Leu-Val-OMe)
inhibition [4]: -0.5%

SMILES: CC(=O)N[C@@H](COC(C)=O)C(=O)N[C@@H](CC(C)C)C(=O)N[C@H](C(=O)O)C(C)C (Ac-Ser(Ac)-Leu-Val-OH)
inhibition [3]: 47.9%

SMILES: CC(=O)N[C@@H](COC(=O)c1ccccc1)C(=O)N[C@@H](CC(C)C)C(=O)N[C@H](C(=O)O)C(C)C (Ac-Ser(Bz)-Leu-Val-OH)
inhibition [3]: 36.2%

SMILES: CC(C)C[C@H](NC(=O)[C@H](CO)NC(=O)Nc1ccccc1C(=O)[C@@H](N)CCC(=O)O)C(=O)N[C@H](C(=O)O)C(C)C
inhibition [5]: 47.8%

SMILES: CC(=O)N[C@@H](CO)C(=O)N[C@H](CC(C)C)C(=O)N[C@H](C(=O)O)C(C)C
inhibition [4]: 1.2%

SMILES: CC(=O)N1C[C@H](O)C[C@H]1C(=O)N[C@@H](CC(C)C)C(=O)N[C@H](C(=O)O)C(C)C
inhibition [2]: 2.4%

SMILES: CC[C@H](NC(=O)[C@H](CO)NC(C)=O)C(=O)N[C@H](C(=O)O)C(C)C (Ac-Ser-[Abu]-Val-OH)
inhibition [1]: 21.1%

SMILES: CC(=O)N[C@@H](CO)C(=O)N[C@H](C(=O)N[C@H](C(=O)O)C(C)C)C1CCCCC1 (Ac-Ser-[Chg]-Val-OH)
inhibition [1]: 34.7%

SMILES: CC(C)C[C@H](NC(=O)[C@H](CO)NC(=O)C1CCCCC1)C(=O)N[C@H](C(=O)O)C(C)C
inhibition [5]: 16%

SMILES: CC(=O)N[C@@H](CO)C(=O)N(C)[C@@H](CC(C)C)C(=O)N[C@H](C(=O)O)C(C)C (Ac-Ser-[NMeL]-Val-OH)
inhibition [4]: 33.4%

SMILES: CC(=O)N[C@@H](CO)C(=O)N[C@@H](CC(C)C)C(=O)N[C@H](C(=O)Oc1nn[nH]n1)C(C)C
inhibition [4]: 14.4%

Further lines, results first:

inhibition [3]: 10.4%
SMILES: CC(=O)N[C@@H](COCc1ccccc1)C(=O)N[C@@H](CC(C)C)C(=O)N[C@H](C(=O)O)C(C)C (Ac-Ser(Bn)-Leu-Val-OH)

inhibition [2]: 7.7%
SMILES: CC(=O)N[C@@H](CO)C(=O)N[C@@H](CC(C)C)C(=O)N[C@H](C(=O)O)C1CCCCC1 (Ac-Ser-Leu-[Chg]-OH)

inhibition [4]: 9.5%
SMILES: CC(=O)N[C@@H](CO)C(=O)Nc1cccc(C(=O)N[C@H](C(=O)O)C(C)C)c1

inhibition [5]: 76.8%
SMILES: CC(C)C[C@H](NC(=O)[C@H](CO)NC(=O)Nc1cccc(C(=O)[C@@H](N)CCC(=O)O)c1)C(=O)N[C@H](C(=O)O)C(C)C

inhibition [1]: 46.7%
SMILES: CC(=O)N[C@@H](CO)C(=O)N[C@@H](Cc1ccc(Oc2ccc(OC(C)=O)cc2)cc1)C(=O)N[C@H](C(=O)O)C(C)C

inhibition [5]: 29.6%
SMILES: CC[C@@H](C)[C@H](NC(=O)[C@H](CCC(=O)O)NC(C)=O)C(=O)N[C@@H](CCC(N)=O)C(=O)N[C@@H](CO)C(=O)N[C@@H](CC(C)C)C(=O)N[C@H](C(=O)O)C(C)C

inhibition [4]: 59.2%
SMILES: CC(=O)N[C@H](CO)C(=O)N[C@@H](CC(C)C)C(=O)N[C@H](C(=O)O)C(C)C

inhibition [2]: 13.3%
SMILES: CC(=O)N[C@@H](CCO)C(=O)N[C@@H](CC(C)C)C(=O)N[C@H](C(=O)O)C(C)C (Ac-[hSer]-Leu-Val-OH)

inhibition [4]: 20.6%
SMILES: CC(=O)N(C)[C@@H](CO)C(=O)N[C@@H](CC(C)C)C(=O)N[C@H](C(=O)O)C(C)C (Ac-[NMeS]-Leu-Val-OH)

inhibition [4]: 16.5%
SMILES: CC(=O)N[C@@H](CO)C(=O)Nc1ccc(C(=O)N[C@H](C(=O)O)C(C)C)cc1

inhibition [5]: 51.5%
SMILES: CC(C)C[C@H](NC(=O)[C@H](CO)NC(=O)Nc1ccccc1)C(=O)N[C@H](C(=O)O)C(C)C ({NHPh-CO}-Ser-Leu-Val-OH)

inhibition [4]: -6.8%
SMILES: CC(=O)N[C@@H](CO)C(=O)N[C@@H](CC(C)C)C(=O)N[C@@H](C(=O)O)C(C)C

inhibition [2]: 7.2%
SMILES: CC(=O)N[C@@H](CO)C(=O)N[C@@H](CC(C)C)C(=O)N[C@H](C(=O)O)C(C)(C)C (Ac-Ser-Leu-[Tle]-OH)

inhibition [1]: 4.9%
SMILES: CC(=O)N[C@@H](CO)C(=O)N[C@@H](CC(C)C)[C@@H](O)C(=O)N[C@H](C(=O)O)C(C)C

inhibition [1]: 18.5%
SMILES: CC(=O)N[C@@H](CO)C(=O)N[C@H](C(=O)N[C@H](C(=O)O)C(C)C)c1ccccc1 (Ac-Ser-[Phg]-Val-OH)

inhibition [2]: 10.1%
SMILES: CC(=O)N[C@@H](CO)C(=O)N[C@@H](CC(C)C)C(=O)N[C@@H](CC(C)(C)C)C(=O)O (Ac-Ser-Leu-[tBuAla]-OH)
